According to ChEMBL document CHEMBL1122744, “2-Chloroethyl (methylsulfonyl)methanesulfonate and related (methylsulfonyl)methanesulfonates. Antineoplastic activity in vivo” (J Med Chem, 1984):

Tests used:
Mus musculus [1] = test: Change in weight by day 5, obtained by subtracting treated groups of animals minus control groups of animals at dose 100 mg/kg in exp1.; type: functional
Outline: (§1)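 Mice were inoculated ip with 10^6 P388 leukemia cells on day 0, when treated and control mice weighed 19–22 g. Treatment was given ip once daily on days 1–5, within about 5 min of preparing the solution or suspension. Groups of six (occasionally five) were treated, with 30 untreated inoculated mice as controls. The day-5 weight change is the mean treated change minus the mean control change.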

Mus musculus [2] = test: Change in weight by day 5, obtained by subtracting treated groups of animals minus control groups of animals at dose 25 mg/kg in exp1.; type: functional; outline: as §1
Mus musculus [3] = test: Mortality by day 5 expressed as number of mice died to the total treated at dose 100 mg/kg in exp1; 2/6; type: ADME, organism-based; parameters: dose 100 mg/kg; conditions: in vivo
Mus musculus [4] = test: Median survival time of the treated control groups, in which there are no 30-day survivors at dose 100 mg/kg in exp1; type: functional
Mus musculus [5] = test: Median survival time of the treated control groups, in which there are no 30-day survivors at dose 25 mg/kg in exp1; type: functional
Mus musculus [6] = test: Mortality by day 5 expressed as number of mice died to the total treated at dose 25 mg/kg in exp1; 0/6; type: ADME, organism-based; parameters: dose 25 mg/kg; conditions: in vivo
Mus musculus [7] = test: Mortality by day 5 expressed as number of mice died to the total treated at dose 50 mg/kg in exp1; 0/6; type: ADME, organism-based; parameters: dose 50 mg/kg; conditions: in vivo
Mus musculus [8] = test: Median survival time of the treated control groups, in which there are no 30-day survivors at dose 50 mg/kg in exp1; type: functional
Mus musculus [9] = test: Median survival time of the untreated control groups, in which there are no 30-day survivors at dose 25 mg/kg in exp1; type: functional
Mus musculus [10] = test: Median survival time of the untreated control groups, in which there are no 30-day survivors at dose 50 mg/kg in exp1; type: functional
Mus musculus [11] = test: Median survival time of the untreated control groups, in which there are no 30-day survivors at dose 100 mg/kg in exp1; type: functional
[12] = Ratio of median survival times for non-survivors at dose 100 mg/kg in exp1; type: functional; parameters: unit: %
Outline: (§2)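 Mice were inoculated ip with 10^6 P388 leukemia cells on day 0. Groups of six (occasionally five) were dosed ip qd on days 1–5 with fresh suspensions; 30 mice served as untreated controls. Deaths were recorded daily up to day 60. T/C% compares the median survival of treated non-survivors (<60 days) with the control median. Medians used grouped data when there were no 30-day survivors, otherwise ungrouped data. t = toxic.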

[13] = Ratio of median survival times for non-survivors at dose 50 mg/kg in exp1; type: functional; parameters: unit: %; outline: as §2
Mus musculus [14] = test: Mortality by day 5 expressed as number of mice died to the total treated at dose 100 mg/kg in exp1; 6/6; type: ADME, organism-based; parameters: dose 100 mg/kg; conditions: in vivo
Mus musculus [15] = test: Change in weight by day 5, obtained by subtracting treated groups of animals minus control groups of animals at dose 6 mg/kg in exp1.; type: functional; outline: as §1
Mus musculus [16] = test: Change in weight by day 5, obtained by subtracting treated groups of animals minus control groups of animals at dose 6 mg/kg in exp2; type: functional
Outline: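 Mice were inoculated ip with 10^6 P388 leukemia cells on day 0 and weighed 19–22 g that day. Compound was given ip once daily on days 1–5, within about 5 min of preparing the solution or suspension, to groups of six (occasionally five). Thirty inoculated untreated mice served as controls. The value is the average weight change of treated mice minus that of controls on day 5.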

Mus musculus [17] = test: Change in weight by day 5, obtained by subtracting treated groups of animals minus control groups of animals at dose 12 mg/kg in exp1; type: functional; outline: as §1
Mus musculus [18] = test: Change in weight by day 5, obtained by subtracting treated groups of animals minus control groups of animals at dose 12 mg/kg in exp2; type: functional; outline: as §1
Mus musculus [19] = test: Change in weight by day 5, obtained by subtracting treated groups of animals minus control groups of animals at dose 25 mg/kg in exp2; type: functional; outline: as §1
Mus musculus [20] = test: Mortality by day 5 expressed as number of mice died to the total treated at dose 12 mg/kg in exp1; 0/6; type: ADME, organism-based; parameters: dose 12 mg/kg; conditions: in vivo
Mus musculus [21] = test: Mortality by day 5 expressed as number of mice died to the total treated at dose 12 mg/kg in exp2; 1/6; type: ADME, organism-based; parameters: dose 12 mg/kg; conditions: in vivo
Mus musculus [22] = test: Median survival time of the treated control groups, in which there are no 30-day survivors at dose 12 mg/kg in exp1; type: functional
Mus musculus [23] = test: Median survival time of the treated control groups, in which there are no 30-day survivors at dose 12 mg/kg in exp2; type: functional
Mus musculus [24] = test: Mortality by day 5 expressed as number of mice died to the total treated at dose 6 mg/kg in exp1; 0/5; type: ADME, organism-based; parameters: dose 6 mg/kg; conditions: in vivo
Mus musculus [25] = test: Mortality by day 5 expressed as number of mice died to the total treated at dose 6 mg/kg in exp2; 0/6; type: ADME, organism-based; parameters: dose 6 mg/kg; conditions: in vivo
Mus musculus [26] = test: Mortality by day 5 expressed as number of mice died to the total treated at dose 25 mg/kg in exp1; 6/6; type: ADME, organism-based; parameters: dose 25 mg/kg; conditions: in vivo
Mus musculus [27] = test: Mortality by day 5 expressed as number of mice died to the total treated at dose 25 mg/kg in exp2; 4/6; type: ADME, organism-based; parameters: dose 25 mg/kg; conditions: in vivo
Mus musculus [28] = test: Median survival time of the untreated control groups, in which there are no 30-day survivors at dose 6 mg/kg in exp1; type: functional
Mus musculus [29] = test: Median survival time of the untreated control groups, in which there are no 30-day survivors at dose 6 mg/kg in exp2; type: functional
Mus musculus [30] = test: Median survival time of the treated control groups, in which there are no 30-day survivors at dose 6 mg/kg in exp2; type: functional
Mus musculus [31] = test: Median survival time of the untreated control groups, in which there are no 30-day survivors at dose 12 mg/kg in exp1; type: functional
[32] = Median survival time of the untreated control groups, in which there are no 30-day survivors at dose 12 mg/kg in exp2; type: functional
[33] = Ratio of median survival times for non-survivors at dose 6 mg/kg in exp2; type: functional
Mus musculus [34] = test: Median survival time of the untreated control groups, in which there are no 30-day survivors at dose 25 mg/kg in exp2; type: functional
[35] = Ratio of median survival times for non-survivors at dose 12 mg/kg in exp1; type: functional; outline: as §2
[36] = Ratio of median survival times for non-survivors at dose 12 mg/kg in exp2; type: functional; outline: as §2
[37] = Ratio of median survival times for non-survivors at dose 25 mg/kg in exp1; t= toxic; type: ADME, organism-based; parameters: dose 25 mg/kg; conditions: in vivo
[38] = Ratio of median survival times for non-survivors at dose 25 mg/kg in exp2; t= toxic; type: ADME, organism-based; parameters: dose 25 mg/kg; conditions: in vivo
[39] = Ratio of median survival times for non-survivors at dose 6 mg/kg in exp1; type: functional
Mus musculus [40] = test: Median survival time of the treated control groups, in which there are no 30-day survivors at dose 6 mg/kg in exp1; type: functional

CS(=O)(=O)OCCBr
Change in weight (Mus musculus [1]): -3
Change in weight (Mus musculus [2]): -0.7
Mortality (Mus musculus [3]): 2
Median survival time (Mus musculus [4]): 11.8
Median survival time (Mus musculus [5]): 12
Mortality (Mus musculus [6]): 0
Mortality (Mus musculus [7]): 0
Median survival time (Mus musculus [8]): 12.3
Median survival time (Mus musculus [9]): 11.1
Median survival time (Mus musculus [10]): 11.1
Median survival time (Mus musculus [11]): 11.1
Ratio [12]: 106
Ratio [13]: 110
Mortality (Mus musculus [14]): 6

COS(=O)(=O)CS(C)(=O)=O
Change in weight (Mus musculus [15]): 0
Change in weight (Mus musculus [16]): -0.8
Change in weight (Mus musculus [17]): -4.1
Change in weight (Mus musculus [18]): -2.8
Change in weight (Mus musculus [19]): -2.8
Mortality (Mus musculus [20]): 0
Mortality (Mus musculus [21]): 1
Median survival time (Mus musculus [22]): 14
Median survival time (Mus musculus [23]): 13.7
Mortality (Mus musculus [24]): 0
Mortality (Mus musculus [25]): 0
Mortality (Mus musculus [6]): 0
Mortality (Mus musculus [26]): 6
Mortality (Mus musculus [27]): 4
Median survival time (Mus musculus [28]): 10.7
Median survival time (Mus musculus [29]): 10.7
Median survival time (Mus musculus [9]): 10.7
Median survival time (Mus musculus [30]): 13.4
Median survival time (Mus musculus [31]): 10.7
Median survival time [32]: 10.7
Ratio [33]: 125
Median survival time (Mus musculus [34]): 10.7
Ratio [35]: 130
Ratio [36]: 128
Ratio [37]: Toxic
Ratio [38]: Toxic
Ratio [39]: 135
Median survival time (Mus musculus [40]): 14.5
